Activity calls are given as the source filed them. The calls are words filed in the database; no cut-off is given here.

The test system of one data set is PBMC. Nature of the data set: Inhibition of TNFalpha production in LPS-stimulated human PBMC preincubated before LPS challenge measured after 4 hrs by enzyme immunoassay. The data set is classed as functional, cell-based.
In data set [1] the test system is Rattus norvegicus. Nature of the data set: Antiinflammatory activity in po dosed rat assessed as inhibition of LPS-induced TNFalpha production. Format: functional. The method, boiled down: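 Rat in vivo model: rats were dosed orally and TNF-α production was induced with LPS. Inhibition of TNF-α production was measured and an ED50 was determined.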
A short description of data set [2]: Protein binding in human plasma. Format: ADME, cell-free. As to conditions: read-out: PPB (converted).
Data set [3] is described as follows: Cmax in rat at 10 mg/kg, po. The data set is classed as ADME, organism-based. More on the design: dose 10 mg/kg, route oral. As to conditions: in vivo. An outline of the steps: (§1)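 Pharmacokinetics were determined in female rats after oral and intravenous administration.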
The next data set deals with T1, Cytochrome P450 1A2 (Homo sapiens, UniProt P05177).
T1 sequence (P05177 whole entry): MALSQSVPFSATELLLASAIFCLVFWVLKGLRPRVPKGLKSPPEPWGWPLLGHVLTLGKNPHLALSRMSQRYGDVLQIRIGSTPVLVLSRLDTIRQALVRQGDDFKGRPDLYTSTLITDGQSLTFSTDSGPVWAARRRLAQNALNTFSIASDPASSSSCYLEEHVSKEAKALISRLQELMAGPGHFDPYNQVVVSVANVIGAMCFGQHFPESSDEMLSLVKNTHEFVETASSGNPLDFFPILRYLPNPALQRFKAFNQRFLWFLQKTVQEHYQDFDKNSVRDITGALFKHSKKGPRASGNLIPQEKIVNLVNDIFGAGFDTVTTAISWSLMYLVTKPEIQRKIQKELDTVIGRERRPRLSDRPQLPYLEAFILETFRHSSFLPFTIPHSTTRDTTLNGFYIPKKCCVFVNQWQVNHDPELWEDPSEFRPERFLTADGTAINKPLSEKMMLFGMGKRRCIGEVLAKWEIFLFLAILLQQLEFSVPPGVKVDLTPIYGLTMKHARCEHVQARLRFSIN
Nature of the data set: Inhibition of CYP1A2. The data set is classed as ADME.

A short description of data set [4]: Clearance in rat at 5 mg/kg, iv. Format: ADME, organism-based. More on the design: dose 5 mg/kg, route intravenous. As to conditions: in vivo. The method, boiled down: as §1
Data set [5] is described as follows: Half life in rat at 10 mg/kg, po. The data set is classed as ADME, organism-based. Also on record: dose 10 mg/kg, route oral. As to conditions: in vivo. An outline of the steps: as §1
Data set [6] can be described thus: AUC in rat at 10 mg/kg, po. Format: ADME, organism-based. Particulars: plasma. Also on record: dose 10 mg/kg, route oral. An outline of the steps:
as §1

Data set [7] is described as follows: Oral bioavailability in rat at 10 mg/kg. Format: ADME, organism-based. Particulars: in vivo. The method, boiled down: as §1
The subject of a further data set is Blood. Nature of the data set: Inhibition of TNFalpha production in LPS-stimulated human whole blood preincubated before LPS challenge measured after 4 hrs by enzyme immunoassay. The data set is classed as functional, tissue-based.
The target in the next data set is Cytochrome P450 2C9 (Homo sapiens, UniProt P11712). Nature of the data set: Inhibition of CYP2C9. The data set is classed as ADME.
Chain of Cytochrome P450 2C9 (P11712 whole entry): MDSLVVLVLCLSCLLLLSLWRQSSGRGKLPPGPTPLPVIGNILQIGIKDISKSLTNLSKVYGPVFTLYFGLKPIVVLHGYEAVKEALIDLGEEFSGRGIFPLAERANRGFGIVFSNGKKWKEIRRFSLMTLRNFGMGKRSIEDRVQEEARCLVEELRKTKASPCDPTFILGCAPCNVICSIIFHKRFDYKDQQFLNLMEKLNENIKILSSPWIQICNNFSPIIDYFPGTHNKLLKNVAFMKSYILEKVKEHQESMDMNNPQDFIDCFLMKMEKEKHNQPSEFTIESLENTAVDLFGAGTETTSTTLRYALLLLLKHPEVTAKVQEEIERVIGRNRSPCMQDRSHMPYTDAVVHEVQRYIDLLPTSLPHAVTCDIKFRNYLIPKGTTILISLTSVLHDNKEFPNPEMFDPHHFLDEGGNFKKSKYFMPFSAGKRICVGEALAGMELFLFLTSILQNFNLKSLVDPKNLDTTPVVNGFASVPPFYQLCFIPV
The test system of data set [8] is Rattus norvegicus. Put plainly: Antiinflammatory activity in rat assessed as inhibition of LPS-induced TNFalpha production at 0.01 mg/kg, po. Also on record: dose 0.01 mg/kg. Format: functional, organism-based.
Data set [9] in a line: AUC in rat at 5 mg/kg, iv. The data set is classed as ADME, organism-based. More on the design: dose 5 mg/kg, route intravenous. As to conditions: plasma. The method, boiled down:
as §1

The nature of data set [10]: Cmax in rat at 5 mg/kg, iv. As to conditions: in vivo. The data set is classed as ADME, organism-based. Also on record: dose 5 mg/kg, route intravenous. The method, boiled down: as §1
Data set [11] relates to Rattus norvegicus. Nature of the data set: Antiinflammatory activity in po dosed rat assessed as inhibition of LPS-induced neutrophilia in bronchoalveolar lavage fluid. Format: functional. Particulars: Lung. The method, boiled down: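 Rat in vivo model: rats were dosed orally and neutrophilia was induced with LPS. Neutrophils were counted in bronchoalveolar lavage fluid and an ED50 for inhibition was determined.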

The next data set has as its target Cytochrome P450 2C19 (Homo sapiens, UniProt P33261). Put plainly: Inhibition of CYP2C19. The data set is classed as ADME.
The nature of data set [12]: Half life in rat at 5 mg/kg, iv. As to conditions: in vivo. The data set is classed as ADME, organism-based. More on the design: dose 5 mg/kg, route intravenous. The method, boiled down:
as §1

In the next data set the target is Cytochrome P450 3A4 (Homo sapiens, UniProt P08684). Put plainly: Inhibition of CYP3A4. Format: ADME.
Chain of Cytochrome P450 3A4 (P08684 whole entry): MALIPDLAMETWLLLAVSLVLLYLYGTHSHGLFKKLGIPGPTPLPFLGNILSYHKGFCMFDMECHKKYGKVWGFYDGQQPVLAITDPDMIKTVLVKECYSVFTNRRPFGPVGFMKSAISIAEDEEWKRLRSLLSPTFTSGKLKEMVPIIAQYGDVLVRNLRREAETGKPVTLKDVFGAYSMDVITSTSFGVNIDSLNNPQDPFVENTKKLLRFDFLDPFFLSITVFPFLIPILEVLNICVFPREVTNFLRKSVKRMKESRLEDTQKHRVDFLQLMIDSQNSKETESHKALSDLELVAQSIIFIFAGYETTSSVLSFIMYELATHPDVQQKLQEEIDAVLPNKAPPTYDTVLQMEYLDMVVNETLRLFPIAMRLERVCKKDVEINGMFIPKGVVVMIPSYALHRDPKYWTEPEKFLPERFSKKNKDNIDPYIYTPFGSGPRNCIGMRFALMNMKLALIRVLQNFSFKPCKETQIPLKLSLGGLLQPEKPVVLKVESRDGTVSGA
Data set [13] in a line: Volume of distribution at steady state in rat at 5 mg/kg, iv. The data set is classed as ADME, organism-based. Also on record: dose 5 mg/kg, route intravenous. Particulars: in vivo, read-out: Vdss. An outline of the steps:
as §1

For the next data set, the target named is Cytochrome P450 2D6 (Homo sapiens, UniProt P10635). Nature of the data set: Inhibition of CYP2D6. The data set is classed as ADME.
Chain of Cytochrome P450 2D6 (P10635 whole entry): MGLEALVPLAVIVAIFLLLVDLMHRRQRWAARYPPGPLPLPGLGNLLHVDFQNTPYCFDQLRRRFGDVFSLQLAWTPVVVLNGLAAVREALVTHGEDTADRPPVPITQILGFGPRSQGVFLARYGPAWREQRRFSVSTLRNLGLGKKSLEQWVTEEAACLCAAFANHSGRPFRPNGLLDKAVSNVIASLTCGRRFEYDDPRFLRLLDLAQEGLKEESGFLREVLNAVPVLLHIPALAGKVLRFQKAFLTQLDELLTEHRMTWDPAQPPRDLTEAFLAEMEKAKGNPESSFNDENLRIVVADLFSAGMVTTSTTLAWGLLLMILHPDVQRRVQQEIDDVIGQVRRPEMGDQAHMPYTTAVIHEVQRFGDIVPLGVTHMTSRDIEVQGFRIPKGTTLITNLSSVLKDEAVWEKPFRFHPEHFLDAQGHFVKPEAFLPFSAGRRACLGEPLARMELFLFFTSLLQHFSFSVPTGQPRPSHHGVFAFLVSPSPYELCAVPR
A short description of data set [14]: Metabolic stability in human microsomes assessed as half life. The data set is classed as ADME, Microsome.
Another data set concerns the target Phosphodiesterase 4 (Homo sapiens, UniProt P27815+Q08499+Q07343+Q08493). Put plainly: Inhibition of human PDE4. The data set is classed as protein assay. An outline of the steps:
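PDE4 enzyme was isolated from U937 cells, following a previously reported method.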

Data set [15] can be described thus: Ratio of IC50 for TNFalpha production in LPS-stimulated human whole blood to IC50 for TNFalpha production in LPS-stimulated human PBMC. The data set is classed as functional.
In data set [16] the test system is Rattus norvegicus. Nature of the data set: Antiinflammatory activity in po dosed BN rat late airway inflammatory model assessed as inhibition of ovalbumin-induced cell infiltration in bronchoalveolar lavage fluid measured 48 hrs after ovalbumin challenge. The data set is classed as functional. Particulars: Lung.

Chain of Cytochrome P450 2C19 (P33261 whole entry): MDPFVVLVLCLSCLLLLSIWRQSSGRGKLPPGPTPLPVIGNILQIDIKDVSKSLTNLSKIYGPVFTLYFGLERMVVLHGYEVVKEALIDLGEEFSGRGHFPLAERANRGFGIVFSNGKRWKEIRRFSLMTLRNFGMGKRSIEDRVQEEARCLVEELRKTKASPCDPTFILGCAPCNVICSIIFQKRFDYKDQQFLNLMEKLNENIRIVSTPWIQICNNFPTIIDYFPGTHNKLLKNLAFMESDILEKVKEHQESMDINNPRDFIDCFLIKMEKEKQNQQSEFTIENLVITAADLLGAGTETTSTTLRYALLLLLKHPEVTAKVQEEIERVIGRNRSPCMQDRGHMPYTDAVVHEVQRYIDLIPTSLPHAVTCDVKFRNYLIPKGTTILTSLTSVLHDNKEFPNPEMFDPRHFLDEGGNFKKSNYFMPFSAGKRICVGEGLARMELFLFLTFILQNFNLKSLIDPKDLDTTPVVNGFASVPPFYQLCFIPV

Regarding `CCOc1cc([C@@H](CS(C)(=O)=O)N2C(=O)c3cccc(NC(C)=O)c3C2=O)ccc1OC`, the IC50 – broadly, the concentration that inhibits the measured activity by half – is 77 nM in the data set on PBMC; above 10000 nM against Cytochrome P450 1A2; 110 nM in the data set with Blood; above 10000 nM on Cytochrome P450 2C9; above 10000 nM against Cytochrome P450 2C19; above 10000 nM on Cytochrome P450 3A4. The compound further displayed an IC50 at Cytochrome P450 2D6 above 10000 nM. In addition, the ED50 (usually the dose at which the effect has come halfway, by size or by number of responders) in the data set with Rattus norvegicus [1] is 0.03 mg/kg; with Rattus norvegicus [11] it was 0.3 mg/kg. Also, the fraction unbound in data set [2] is 0.1. In addition, the Cmax (commonly the maximum level reached in the sampled fluid or tissue) was found to be 1100 ng/mL in data set [3] and 6600 ng/mL in data set [10]. Besides, the clearance (in general, a measure of how efficiently the substance is removed, as volume per time) in data set [4] was 8.33 mL/min/kg. Also, the half-life (in general, how long it takes for the measured level to halve) is 5 h in data set [5], 3 h in [12] and above 1 h in [14]. For the same compound, the AUC – broadly, the area under the concentration-time curve, a measure of exposure – is 14000 ng·h/mL in data set [6] and 11000 ng·h/mL in data set [9]. Besides, the bioavailability – broadly, dose-corrected exposure relative to a reference, in per cent – in data set [7] came to 64%. Also, the result in the data set on Rattus norvegicus [8] was Active. The Vd in data set [13] is 2 L/kg.
As to `CCOc1cc(C(CS(C)(=O)=O)N2C(=O)c3cccc(NC(C)=O)c3C2=O)ccc1OC` (racemic), the values for the IC50 in the data set with PBMC and with Blood were 190 nM and 440 nM, respectively.
Take `CCOc1cc(C(CC(=O)OC)N2C(=O)c3ccccc3C2=O)ccc1OC` (stereo unspecified): the IC50 in the data set with Blood is 4000 nM; against Phosphodiesterase 4, 220 nM.
In the case of `CCOc1cc(C(CC(=O)O)N2C(=O)c3ccccc3C2=O)ccc1OC` (stereo unspecified), the IC50 in the data set on PBMC was 35000 nM; at Phosphodiesterase 4, 1300 nM.
For the compound `CCOc1cc(C(CS(C)(=O)=O)N2C(=O)c3cccc(C)c3C2=O)ccc1OC` (racemic), the IC50 with PBMC was 270 nM; in the data set on Blood, 2400 nM; at Phosphodiesterase 4, 68 nM. Further, the Ratio IC50 in [15] came out at 9.
As for `O=C(Nc1c(Cl)cncc1Cl)c1ccc(OC(F)F)c(OCC2CC2)c1` [ROFLUMILAST], the IC50 with PBMC turned out to be 0.02 nM. Also, the ED50 with Rattus norvegicus [16] came out at 0.9 mg/kg.
As for `COc1ccc(C(CC(=O)O)N2C(=O)c3ccccc3C2=O)cc1OC1CCCC1` (stereo unspecified), the IC50 in the data set with PBMC was found to be 36000 nM; against Phosphodiesterase 4, 340 nM.
For `CCOc1cc(C(CC#N)N2C(=O)c3cccc(NC(C)=O)c3C2=O)ccc1OC` (racemic), the figures for the 50% inhibitory concentration (IC50) in the data set with PBMC, in the data set with Blood and against Phosphodiesterase 4 were 440 nM, 1600 nM and 130 nM, respectively.
In the case of `CCOc1cc(C(CC(N)=O)N2C(=O)c3ccccc3C2=O)ccc1OC` (stereo unspecified), the IC50 in the data set with Blood came to 10500 nM; against Phosphodiesterase 4, 1900 nM.
As to `CCOc1cc([C@@H](CC(N)=O)N2C(=O)c3cccc(NC(C)=O)c3C2=O)ccc1OC`, the IC50 was found to be 3000 nM with PBMC and 710 nM against Phosphodiesterase 4.
With `COc1ccc(C(CC#N)N2C(=O)c3ccccc3C2=O)cc1OC1CCCC1` (stereo unspecified), the IC50 against Phosphodiesterase 4 stood at 340 nM.
For the compound `CCOc1cc(C(CS(C)(=O)=O)N2C(=O)c3cccc(N)c3C2=O)ccc1OC` (racemic), the IC50 in the data set with PBMC stood at 370 nM; in the data set with Blood it was 2200 nM; against Phosphodiesterase 4, 120 nM. The “Ratio IC50” value in data set [15] is 6.
Consider `CCOc1cc(C(CS(C)(=O)=O)N2C(=O)c3ccccc3C2=O)ccc1OC` (stereo unspecified), for which the IC50 in the data set on PBMC was determined as 1300 nM; in the data set with Blood, 2500 nM; at Phosphodiesterase 4, 220 nM.
As to `COC(=O)CC(c1ccc(OC)c(OC2CCCC2)c1)N1C(=O)c2ccccc2C1=O` (stereo unspecified), the IC50 was determined as 1700 nM in the data set with PBMC and 1600 nM at Phosphodiesterase 4.
In the data set on PBMC, `CCOc1cc([C@H](CS(C)(=O)=O)N2C(=O)c3cccc(NC(C)=O)c3C2=O)ccc1OC` returned an IC50 of 370 nM.
`CCOc1cc(C(CC#N)N2C(=O)c3ccccc3C2=O)ccc1OC` (stereo unspecified): the IC50 was determined as 240 nM in the data set on PBMC, 490 nM in the data set with Blood and 40 nM on Phosphodiesterase 4.
As for `CCOc1cc(C(CS(C)(=O)=O)N2C(=O)c3cccc(O)c3C2=O)ccc1OC` (racemic), the IC50 in the data set with PBMC stood at 1470 nM; at Phosphodiesterase 4 it was 820 nM.
In the case of `CCOc1cc(C(CS(C)(=O)=O)N2C(=O)c3cccc(N(C)C)c3C2=O)ccc1OC` (racemic), the IC50 in the data set on PBMC amounted to 220 nM; in the data set with Blood, 1400 nM; at Phosphodiesterase 4, 120 nM. In addition, the “Ratio IC50” value in [15] was found to be 6.
Consider `COc1ccc(C(CS(C)(=O)=O)N2C(=O)c3ccccc3C2=O)cc1OC1CCCC1` (stereo unspecified), for which the results for the IC50 in the data set with PBMC and at Phosphodiesterase 4 were 1500 nM and 260 nM, respectively.
Turning to `CCOc1cc(C(CS(C)(=O)=O)N2C(=O)c3cccc(OC)c3C2=O)ccc1OC` (racemic), the IC50 was 340 nM with PBMC and 690 nM at Phosphodiesterase 4.
